# Rows were chosen to be rich in hits. Some 2.3% of all compounds tested hit in one or more screens of this group.
# F508del corr = correctors of CFTR F508del function in bronchial epithelial cells | hit rate 0.36% among 350,000 | activity (quench increase), % at 7.58 µM | CFBE cells, YFP halide quenching; stimulated with forskolin plus potentiator P3; % fluorescence drop versus neutral controls;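 active means mean added fluorescence quench of at least 8% versus neutral control, with both replicates also reaching 8%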;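 further: cells transiently co-express mutant CFTR-F508del with the halide-sensitive YFP; corrector assay measuring rescue of mutant channel to the surface after 24 h compound exposure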
# C2C12 statin = protects C2C12 myotubes from simvastatin toxicity | ATP luminescence, 48 h; scaled: DMSO 0, geranylgeraniol control 100 | rescue of ATP level, % at 7.49 µM | hit rate 0.78% among 330,000 | AID 602340;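 active means mean ATP rescue above about 67%, or every replicate alone reaching that limit, limit read from the data, passing the limit was not always enough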;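 further: myotubes were challenged with 10 µM simvastatin during compound exposure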
# Cneo AK release = causes C. neoformans cell lysis; lysis activity, % at 15 µM; AID 651654; hit rate 0.2% among 360,000; adenylate kinase release luminescence, 4 h; normalised: neutral wells 0, clomiphene wells 100;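 active means mean lysis activity across replicates of at least 80%, whatever share of replicates individually reach that level; inactive means mean lysis activity below 80%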
#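 Signal: Adenylate kinase release luminescence | Assay system: Log-phase Cryptococcus neoformans yeast cells | Input: Cells at 5 × 10^6 per mL | Buffer or medium: Fresh YPD growth medium | Compound: Single dose | Schedule: Static 4 h at 37 °C with compound, 1 h detection | Controls: Clomiphene | Read-out: Luminescence rise reflecting yeast cell lysis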
# ERp5 block = ERp5 (human) disulfide isomerase inhibition; Q15084; ERp5 insulin aggregation, absorbance 650 nm, 90 min; inhibition, % at 9.99 µM; hit rate 0.05% among 350,000; AID 651711;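 active means mean replicate inhibition above about 25%, with every replicate also reaching it, limit read from the data, passing the limit was not always enough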
# Target sequence (Q15084 whole entry, looked up): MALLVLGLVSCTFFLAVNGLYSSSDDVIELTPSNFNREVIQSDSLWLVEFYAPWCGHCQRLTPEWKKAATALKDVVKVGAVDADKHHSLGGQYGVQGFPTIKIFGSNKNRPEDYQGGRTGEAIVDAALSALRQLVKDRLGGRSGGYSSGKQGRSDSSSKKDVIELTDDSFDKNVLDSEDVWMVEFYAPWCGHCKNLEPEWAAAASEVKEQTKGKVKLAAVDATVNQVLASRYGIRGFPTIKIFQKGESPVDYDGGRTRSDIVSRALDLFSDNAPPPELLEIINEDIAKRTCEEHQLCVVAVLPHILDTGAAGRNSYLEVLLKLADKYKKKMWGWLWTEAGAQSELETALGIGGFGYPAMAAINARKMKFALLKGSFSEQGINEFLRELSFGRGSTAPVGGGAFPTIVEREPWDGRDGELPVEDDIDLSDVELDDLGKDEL
# DENV2 CPE rescue = inhibitors of DENV2 cytopathic effect; CPE inhibition, % at 9.99 µM; hit rate 1.7% among 350,000; DENV2-infected cells, cytopathic effect rescue, plate reader; AID 651640; in the data active means CPE inhibition above about 20%, passing the limit was not always enough; tested in BHK-21 cells;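 further: 0% = median of neutral control wells and 100% = median of positive control wells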
# PDI turbidity = inhibitors of human protein disulfide isomerase; inhibition, % at 10 µM; hit rate 0.052% among 350,000; AID 588391; PDI insulin aggregation turbidity, A650, 90 min; P07237;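 active means mean inhibition across replicates of 30% or more, whatever share of single replicates reach that level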
# Numbers without * were called inactive; ? = inconclusive; . = no result shown; ! = a repeat was not active.
SMILES,F508del corr,C2C12 statin,Cneo AK release,ERp5 block,DENV2 CPE rescue,PDI turbidity
CC(=O)Nc1ccc(S(=O)(=O)NC2=C(N3CCN(Cc4ccccc4)CC3)C(=O)c3ccccc3C2=O)cc1,15*!,14,-1,3,-3,-15
O=C(/C=C/[C@H]1O[C@@H](n2ccc(=O)[nH]c2=O)[C@H](O)[C@@H]1O)NCc1cccs1,1,0,-3,5,23*,.
O=C(NC1CCC1)[C@@H]1[C@@H](CO)[C@@H]2Cn3c(ccc(C4=CCCCC4)c3=O)[C@@H]2N1C(=O)C1CCOCC1,.,1,-3,5,56*,.
COc1ccc(NC(=O)N(C)C[C@@H]2OCCCC[C@H](C)Oc3ccc(NS(=O)(=O)c4cn(C)cn4)cc3C(=O)N([C@H](C)CO)C[C@@H]2C)cc1,-1,.,-4,17,-13,.
O=c1[nH]c(=S)n2c(c1-c1ccccc1)OC(CBr)C2 (stereo not drawn),-4,24,3,-5,?,2
N#C[C@@H]1[C@@H](c2ccc(C#CC3CCCCC3)cc2)[C@H](CO)N1C(=O)Cc1ccccn1,4,49,2,1,67*,.
O=C(C[C@H]1C[C@H]2c3cc(NC(=O)Nc4ccccc4)ccc3O[C@H]2[C@H](CO)O1)NCc1ccncc1,-3,4,0,-8,62*,.
O=C(NC(=S)Nc1ccc(-c2ccccc2)cc1)c1ccccc1,10*,-64,2,-2,-4,-7
CCOC(=O)c1c(CN(C)C)n(-c2ccc(C)cc2)c2cc(Br)c(O)cc12,.,.,.,.,.,49*
Cc1ccc(S(=O)(=O)Nc2ccc3c(c2)CC(=O)N([C@H](C)CO)C[C@@H](C)[C@@H](CN(C)Cc2ccc(Cl)c(Cl)c2)O3)cc1,6,116*,0,-6,6,.
Cc1noc(C)c1S(=O)(=O)Nc1ccc2c(c1)C(=O)N([C@@H](C)CO)C[C@@H](C)[C@H](CN(C)Cc1ccc(C(=O)O)cc1)OCCCC[C@H](C)O2,-2,.,-4,-3,24*,.
CC(=O)N1c2ccc(S(=O)(=O)NCCC(=O)NCc3ccc(N(C)C)cc3)cc2CC1C (stereo not drawn),3,92*,0,-19,-9,-3
COCC(=O)Nc1ccc2c(c1)[C@@H]1C[C@H](CC(=O)N(C)C)O[C@@H](CO)[C@@H]1O2,1,-5,-1,-6,30*,.
CCS(=O)(=O)Nc1ccc2c(c1)C(=O)N(C)C[C@@H](OC)[C@H](C)CN(C(=O)C1CC1)[C@@H](C)CO2,-2,2,-3,-6,1,.
CCC(=O)N[C@@H]1C=C[C@H](CC(=O)NCc2ccccc2F)O[C@@H]1CO,1,4,-1,3,0,.
O=C(C[C@H]1CC[C@H]2[C@@H](COC[C@H](O)CN2C(=O)Nc2ccc(F)cc2)O1)NC1Cc2ccccc2C1,1,-11,-3,-2,43*,.
Cn1cnc(CCNC(=O)C[C@@H]2CC[C@H]3[C@@H](COC[C@H](O)CN3C(=O)Nc3ccccc3)O2)c1,4,10,-3,-5,1,.
Cc1noc(C)c1NC(=O)N(C)C[C@H]1Oc2ccc(NC(=O)C3CC3)cc2CC(=O)N([C@H](C)CO)C[C@@H]1C,-3,-2,-2,1,-1,.
Cc1noc(C)c1NC(=O)Nc1ccc2c(c1)C(=O)N(C)[C@@H]1CC[C@@H](CC(=O)N[C@H]3CCN(Cc4ccccc4)C3)O[C@@H]1CO2,1,-8,4,0,-5,.
Nc1sc(Cc2ccccc2)cc1C(=O)c1c(-c2ccccc2)[nH]c2ccccc12,1,.,.,-6,84*,.
c1ccc(-c2csc(NC3=NCCCCC3)n2)cc1,11*,.,0,1,0,?
C[C@@H](NC(=O)C[C@@H]1CC[C@H]2[C@@H](COC[C@H](O)CN2C(=O)Nc2ccccc2)O1)c1ccccc1,0,18,4,-27,113*,.
O=C1c2cccc3c(N4CCCCC4)ccc(c23)C(=O)N1c1cccc(O)c1,14*,.,.,2,9,20
CCC(=O)N1CC[C@@H]2[C@H]1c1cc(C#Cc3cccc(F)c3)ccc1N(C)[C@H]2CO,1,8,14,1,127*,.
CO[C@@H]1CN(C)C(=O)c2ccc(NC(C)=O)cc2OC[C@H](C)N(C(=O)Cc2cccnc2)C[C@@H]1C,-4,-3,0,-1,20,.
CCCNC(=O)C[C@H]1CC[C@H]2[C@@H](COC[C@@H](O)CN2Cc2cccc(F)c2)O1,2,-8,-1,-2,4,.
C[C@H]1CN([C@@H](C)CO)C(=O)c2cccc(NS(=O)(=O)c3cccs3)c2O[C@@H]1CN(C)C(=O)NC1CCCCC1,-1,-9,-4,-5,5,.

# Bioassay records (PubChem)
